In ChEMBL document CHEMBL1773023, “Potent and selective phosphopeptide mimetic prodrugs targeted to the Src homology 2 (SH2) domain of signal transducer and activator of transcription 3” (J Med Chem, 2011):
pIC50: −log10 of the molar value. Each block holds one molecule with its values, some of them ahead of it. The source made the active and inactive calls. The calls are words filed in the database; no cut-off is given here.

Columns and labels:
MDA-MB-468 [1] = assay: Cytotoxicity against human MDA-MB-468 cells assessed as cell growth inhibition at 10 to 15 uM after 72 hrs by MTT assay; format: functional, cell-based
Summary of the method: (§1)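 MDA-MB-468 cells in DMEM/10% FBS, 1500 cells/well in triplicate; medium changed next day. Prodrug stock 10 mM in ethanol, diluted into wells (ethanol <1% final); single dose or daily re-addition at 24 and 48 h in same medium. MTT read-out at 72 h; assays run three times.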

[2] = target: T1, Signal transducer and activator of transcription 3 (Homo sapiens, UniProt P40763); assay: Inhibition of SH2 domain of Stat3 constitutive phosphorylation at Tyr705 in human MDA-MB-468 cells at 25 uM after 2 hrs by Western blotting; format: cell-based
T1 sequence (P40763 whole entry, the tested form may be a part): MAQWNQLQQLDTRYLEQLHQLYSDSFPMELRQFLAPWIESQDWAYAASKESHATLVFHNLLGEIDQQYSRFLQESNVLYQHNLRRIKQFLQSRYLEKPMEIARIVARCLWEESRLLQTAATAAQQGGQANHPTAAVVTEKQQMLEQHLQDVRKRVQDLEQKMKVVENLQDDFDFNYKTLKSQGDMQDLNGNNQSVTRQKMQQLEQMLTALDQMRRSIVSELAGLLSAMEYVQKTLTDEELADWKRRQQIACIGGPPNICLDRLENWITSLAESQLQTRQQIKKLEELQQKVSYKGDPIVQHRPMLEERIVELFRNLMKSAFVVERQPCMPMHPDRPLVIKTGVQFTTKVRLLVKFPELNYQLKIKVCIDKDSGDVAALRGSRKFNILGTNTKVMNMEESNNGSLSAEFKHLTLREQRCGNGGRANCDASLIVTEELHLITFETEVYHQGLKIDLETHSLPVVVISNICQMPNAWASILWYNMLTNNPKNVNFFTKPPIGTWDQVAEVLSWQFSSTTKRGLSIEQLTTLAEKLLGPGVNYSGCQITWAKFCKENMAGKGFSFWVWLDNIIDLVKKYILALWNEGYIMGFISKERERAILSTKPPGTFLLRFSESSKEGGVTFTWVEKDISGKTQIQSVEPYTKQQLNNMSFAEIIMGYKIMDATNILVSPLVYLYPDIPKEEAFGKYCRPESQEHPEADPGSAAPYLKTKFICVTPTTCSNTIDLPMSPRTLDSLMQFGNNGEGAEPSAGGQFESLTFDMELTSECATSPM
Summary of the method: (§2)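 MDA-MB-468 cells (4×10^5/well, DMEM 10% FCS, overnight) given prodrug from freshly made 10 mM DMSO stock for 2 h. Lysates in Hepes pH 7.4 Triton buffer with phosphatase/protease inhibitors; 12 μg protein on 8% SDS-PAGE, PVDF, probed for pStat3 Y705 by ECL, then stripped and reprobed for total Stat3.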

SKOV3ip = assay: Cytotoxicity against human SKOV3ip cells up to 50 uM after 72 hrs by SRB assay; format: functional, cell-based
Summary of the method: (§3)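 Cancer cell lines (MCF-7, SKOV3-ip, HCC-827) dosed daily with prodrug for three days; viability by SRB assay.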

MDA-MB-468 [3] = assay: Cytotoxicity against human MDA-MB-468 cells up to 50 uM after 72 hrs by SRB assay; format: functional, cell-based
HCC827 = assay: Cytotoxicity against human HCC827 cells up to 50 uM after 72 hrs by SRB assay; format: functional, cell-based; summary of the method: as §3
MCF7 = assay: Cytotoxicity against human MCF7 cells up to 50 uM after 72 hrs by SRB assay; format: functional, cell-based; summary of the method: as §3
[4] = target: T1, Signal transducer and activator of transcription 3; assay: Inhibition of SH2 domain of Stat3 constitutive phosphorylation at Tyr705 in human MDA-MB-468 cells at 5 uM after 2 hrs by Western blotting; format: cell-based; summary of the method: as §2
MDA-MB-468 [5] = assay: Cytotoxicity against human MDA-MB-468 cells after 72 hrs by MTT assay; format: functional, cell-based; settings: MDA-MB-468, 72 h; summary of the method: as §1
[6] = target: T2, Signal transducer and activator of transcription 1-alpha/beta (Homo sapiens) (UniProt P42224); assay: Inhibition of IFN-gamma-induced Stat1 phosphorylation at Tyr701 in human MDA-MB-468 cells at 5 uM treated 1.5 hrs before IFN-gamma challenge measured after 30 mins by Western blotting; format: cell-based
T2 sequence (whole entry): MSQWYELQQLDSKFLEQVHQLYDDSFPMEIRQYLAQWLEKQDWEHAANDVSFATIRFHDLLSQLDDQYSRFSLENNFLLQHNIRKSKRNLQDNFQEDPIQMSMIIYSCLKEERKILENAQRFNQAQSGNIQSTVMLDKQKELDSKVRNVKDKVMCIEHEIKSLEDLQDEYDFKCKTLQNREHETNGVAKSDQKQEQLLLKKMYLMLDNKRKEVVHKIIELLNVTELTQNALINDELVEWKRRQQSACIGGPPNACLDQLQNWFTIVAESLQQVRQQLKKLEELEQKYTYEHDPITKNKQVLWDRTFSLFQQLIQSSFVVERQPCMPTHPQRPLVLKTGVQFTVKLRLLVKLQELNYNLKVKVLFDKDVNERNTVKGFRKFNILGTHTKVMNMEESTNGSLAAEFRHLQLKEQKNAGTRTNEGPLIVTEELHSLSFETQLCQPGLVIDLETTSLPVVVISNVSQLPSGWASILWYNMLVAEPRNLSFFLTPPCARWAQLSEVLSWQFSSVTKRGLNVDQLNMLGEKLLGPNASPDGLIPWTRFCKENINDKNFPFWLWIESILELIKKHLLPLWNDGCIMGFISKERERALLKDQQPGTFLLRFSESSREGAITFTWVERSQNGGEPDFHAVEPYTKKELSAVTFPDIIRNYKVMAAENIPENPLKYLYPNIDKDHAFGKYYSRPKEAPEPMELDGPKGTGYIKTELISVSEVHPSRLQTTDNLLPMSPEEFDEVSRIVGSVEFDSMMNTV
Summary of the method: (§4)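 MDA-MB-468 cells exposed to rising prodrug concentrations for 1.5 h, then interferon γ 25 ng/mL for 30 min; Western blot for pTyr701 and total Stat1.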

[7] = target: T1, Signal transducer and activator of transcription 3; assay: Inhibition of SH2 domain of Stat3 constitutive phosphorylation at Tyr705 in human MDA-MB-468 cells at 5 uM after 4 hrs by Western blotting; format: cell-based
Summary of the method: (§5)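 MDA-MB-468 cells given a single 5 μM prodrug dose and harvested at set times; pTyr705 and total Stat3 by Western blot of 12 μg lysate protein on 8% SDS-PAGE.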

[8] = target: T3, Signal transducer and activator of transcription 5A (Homo sapiens) (UniProt P42229); assay: Inhibition of EGF-induced SH2 domain of Stat5 phosphorylation at Tyr694 in human MDA-MB-468 cells at 5 uM treated 1.5 hrs before EGF challenge measured after 30 mins by Western blotting; format: cell-based
T3 sequence (whole entry): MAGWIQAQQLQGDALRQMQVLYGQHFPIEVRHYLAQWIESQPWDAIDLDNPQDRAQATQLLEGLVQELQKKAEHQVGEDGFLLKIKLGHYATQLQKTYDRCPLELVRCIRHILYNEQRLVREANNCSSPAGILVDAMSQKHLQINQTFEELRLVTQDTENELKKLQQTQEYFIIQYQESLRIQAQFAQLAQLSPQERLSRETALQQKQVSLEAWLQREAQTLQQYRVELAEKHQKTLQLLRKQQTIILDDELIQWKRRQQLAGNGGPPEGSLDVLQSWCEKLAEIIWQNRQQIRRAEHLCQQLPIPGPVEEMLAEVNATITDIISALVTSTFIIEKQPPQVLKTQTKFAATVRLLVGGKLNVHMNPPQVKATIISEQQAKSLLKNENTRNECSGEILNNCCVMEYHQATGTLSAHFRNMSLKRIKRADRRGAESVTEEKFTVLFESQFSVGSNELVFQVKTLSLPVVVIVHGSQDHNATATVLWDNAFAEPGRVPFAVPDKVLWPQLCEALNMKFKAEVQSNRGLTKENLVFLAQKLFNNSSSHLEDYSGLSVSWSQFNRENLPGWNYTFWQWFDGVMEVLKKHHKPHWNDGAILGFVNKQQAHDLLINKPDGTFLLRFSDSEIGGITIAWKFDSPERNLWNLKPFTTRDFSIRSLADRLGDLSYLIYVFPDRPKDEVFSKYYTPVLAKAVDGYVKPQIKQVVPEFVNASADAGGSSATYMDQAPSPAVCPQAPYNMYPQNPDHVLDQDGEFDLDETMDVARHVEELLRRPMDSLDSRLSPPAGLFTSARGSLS
Summary of the method: (§6)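 MDA-MB-468 cells pretreated 1.5 h with prodrug (5 μM), then EGF 100 ng/mL for 30 min; lysates split onto three PVDF blots probed for phospho/total Stat3, pSer473/total Akt, and phospho/total Stat5.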

[9] = target: T1, Signal transducer and activator of transcription 3; assay: Inhibition of SH2 domain of Stat3 constitutive phosphorylation at Tyr705 in human MDA-MB-468 cells at 5 uM after 30 mins by Western blotting; format: cell-based; summary of the method: as §5
[10] = target: RAC-alpha serine/threonine-protein kinase (Homo sapiens) (UniProt P31749); assay: Inhibition of EGF-induced Akt phosphorylation at Ser473 in human MDA-MB-468 cells at 5 uM treated 1.5 hrs before EGF challenge measured after 30 mins by Western blotting; format: cell-based; summary of the method: as §6
Chain of RAC-alpha serine/threonine-protein kinase (Homo sapiens) (P31749 whole entry, the tested form may be a part): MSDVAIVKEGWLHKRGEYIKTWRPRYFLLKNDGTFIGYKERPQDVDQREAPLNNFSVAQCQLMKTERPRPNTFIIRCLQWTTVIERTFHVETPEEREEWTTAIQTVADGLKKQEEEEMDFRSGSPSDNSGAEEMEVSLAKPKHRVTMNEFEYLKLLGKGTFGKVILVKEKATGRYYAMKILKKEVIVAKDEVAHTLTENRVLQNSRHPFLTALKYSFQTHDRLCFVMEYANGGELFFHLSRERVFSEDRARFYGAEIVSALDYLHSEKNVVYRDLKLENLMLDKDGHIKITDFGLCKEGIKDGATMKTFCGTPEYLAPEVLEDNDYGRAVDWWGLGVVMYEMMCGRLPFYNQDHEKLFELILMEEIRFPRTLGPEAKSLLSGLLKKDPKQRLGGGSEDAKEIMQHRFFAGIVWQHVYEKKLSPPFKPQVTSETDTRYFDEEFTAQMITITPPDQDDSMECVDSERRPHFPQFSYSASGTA

[11] = target: T1, Signal transducer and activator of transcription 3; assay: Inhibition of SH2 domain of Stat3 constitutive phosphorylation at Tyr705 in human MDA-MB-468 cells at 5 uM after 8 hrs by Western blotting; format: cell-based; summary of the method: as §5
[12] = target: T2, Signal transducer and activator of transcription 1-alpha/beta (Homo sapiens); assay: Inhibition of IFN-gamma-induced Stat1 phosphorylation at Tyr701 in human MDA-MB-468 cells treated 1.5 hrs before IFN-gamma challenge measured after 30 mins by Western blotting; format: cell-based; summary of the method: as §4
[13] = target: T1, Signal transducer and activator of transcription 3; assay: Inhibition of SH2 domain of Stat3 constitutive phosphorylation at Tyr705 in human MDA-MB-468 cells at 0.5 uM after 2 hrs by Western blotting; format: cell-based; summary of the method: as §2
[14] = target: Focal adhesion kinase 1 (Homo sapiens) (UniProt Q05397); assay: Inhibition of constitutive FAK phosphorylation at Tyr861 in human MDA-MB-468 cells at 5 uM measured after 2 hrs by Western blotting
Chain of Focal adhesion kinase 1 (Homo sapiens) (Q05397 2-1052 limits assumed): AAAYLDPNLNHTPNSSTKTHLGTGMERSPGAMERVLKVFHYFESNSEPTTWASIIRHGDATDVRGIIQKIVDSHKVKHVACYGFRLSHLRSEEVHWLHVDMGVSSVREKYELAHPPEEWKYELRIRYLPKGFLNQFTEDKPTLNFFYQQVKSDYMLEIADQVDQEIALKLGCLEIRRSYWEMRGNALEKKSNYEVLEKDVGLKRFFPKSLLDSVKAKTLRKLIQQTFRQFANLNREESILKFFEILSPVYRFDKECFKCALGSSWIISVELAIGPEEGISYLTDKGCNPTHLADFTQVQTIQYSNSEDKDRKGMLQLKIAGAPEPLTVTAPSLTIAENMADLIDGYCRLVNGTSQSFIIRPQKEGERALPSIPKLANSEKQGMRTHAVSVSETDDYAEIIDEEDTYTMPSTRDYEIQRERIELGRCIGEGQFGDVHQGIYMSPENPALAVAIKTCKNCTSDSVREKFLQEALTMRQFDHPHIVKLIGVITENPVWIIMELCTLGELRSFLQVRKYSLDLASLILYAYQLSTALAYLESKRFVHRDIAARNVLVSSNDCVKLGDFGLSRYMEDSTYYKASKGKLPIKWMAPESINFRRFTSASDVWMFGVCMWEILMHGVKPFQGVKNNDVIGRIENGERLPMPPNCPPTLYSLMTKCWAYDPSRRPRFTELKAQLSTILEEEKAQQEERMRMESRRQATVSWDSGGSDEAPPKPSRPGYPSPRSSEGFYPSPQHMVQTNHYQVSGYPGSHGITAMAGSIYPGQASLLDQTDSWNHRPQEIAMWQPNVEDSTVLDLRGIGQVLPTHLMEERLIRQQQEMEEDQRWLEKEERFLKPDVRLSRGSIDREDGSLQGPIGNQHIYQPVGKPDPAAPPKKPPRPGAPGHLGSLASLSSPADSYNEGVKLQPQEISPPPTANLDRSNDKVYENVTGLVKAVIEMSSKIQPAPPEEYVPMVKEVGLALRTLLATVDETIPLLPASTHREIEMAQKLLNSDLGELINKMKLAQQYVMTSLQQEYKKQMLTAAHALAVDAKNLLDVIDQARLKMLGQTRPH

MDA-MB-468 [15] = assay: Selectivity ratio of inhibition of IFNgamma-induced Stat1 phosphorylation at Tyr701 to inhibition of EGF-induced SH2 domain of Stat3 phosphorylation at Tyr705 in human MDA-MB-468 cells; format: cell-based
[16] = target: T1, Signal transducer and activator of transcription 3; assay: Inhibition of EGF-induced SH2 domain of Stat3 phosphorylation at Tyr705 in human MDA-MB-468 cells at 5 uM treated 1.5 hrs before EGF challenge measured after 30 mins by Western blotting; format: cell-based; summary of the method: as §6
[17] = target: T1, Signal transducer and activator of transcription 3; assay: Inhibition of SH2 domain of Stat3 constitutive phosphorylation at Tyr705 in human MDA-MB-468 cells at 5 uM after 16 hrs by Western blotting; format: cell-based; summary of the method: as §5

inhibition [2]: inactive
SMILES: CCCC[C@H](NC(=O)/C=C(\C)c1ccc(C(F)(F)P(=O)(OCOC(=O)C(C)(C)C)OCOC(=O)C(C)(C)C)cc1)C(=O)N1C[C@@H]2C[C@@H]2[C@@H]1C(=O)N[C@@H](CCC(N)=O)C(C)OCc1ccccc1 (stereo partly drawn)
growth inhibition (GI) (MDA-MB-468 [1]): Active

inhibition [2]: inactive
SMILES: CCOP(=O)(OCC)C(F)(F)c1ccc(/C(C)=C/C(=O)N[C@H]2CCc3cccc4c3N(C2=O)[C@H](C(=O)N[C@H](C)CCC(N)=O)C4)cc1
growth inhibition (GI) (SKOV3ip): inactive
growth inhibition (GI) (MDA-MB-468 [3]): inactive
growth inhibition (GI) (HCC827): inactive
growth inhibition (GI) (MCF7): inactive

inhibition [4]: Active
SMILES: CCCC[C@H](NC(=O)/C=C(\C)c1ccc(C(F)(F)P(=O)(OCOC(=O)C(C)(C)C)OCOC(=O)C(C)(C)C)cc1)C(=O)N1CC2CC2C1C(=O)NCCNC(N)=O (mixture of isomers)

inhibition [2]: Active
SMILES: CCCC[C@H](NC(=O)/C=C(\C)c1ccc(C(F)(F)P(=O)(OCOC(=O)C(C)(C)C)OCOC(=O)C(C)(C)C)cc1)C(=O)N1C[C@@H]2C[C@@H]2[C@@H]1C(=O)N[C@H](C)CCC(N)=O
pIC50 (MDA-MB-468 [5]): 4.52

inhibition [6]: Active
inhibition [7]: Active
inhibition [8]: inactive
inhibition [9]: Active
inhibition [10]: inactive
inhibition [11]: Active
inhibition [12]: Dose-dependent effect
inhibition [13]: Active
inhibition [14]: inactive
inhibition [16]: Active
inhibition [17]: inactive
SMILES: CCCC[C@H](NC(=O)/C=C(\C)c1ccc(C(F)(F)P(=O)(OCOC(=O)C(C)(C)C)OCOC(=O)C(C)(C)C)cc1)C(=O)N1C[C@H]2C[C@H]2[C@H]1C(=O)N[C@H](C)CCC(N)=O
pIC50 (MDA-MB-468 [5]): 4.52
Ratio (MDA-MB-468 [15]): 10
